Laboratory results reported in ChEMBL document CHEMBL3351895, “Cytotoxicity of synthesized 1,4-naphthoquinone analogues on selected human cancer cell lines” (Bioorg Med Chem, 2014).

What was measured:
[1] = Cytotoxicity against human SNO cells assessed as cell survival after 48 hrs by XTT assay
MCF7 = assay: Cytotoxicity against human MCF7 cells assessed as cell survival after 48 hrs by XTT assay; conditions: MCF7, 48 h
HeLa = assay: Cytotoxicity against human HeLa cells assessed as cell survival after 48 hrs by XTT assay
DU-145 = assay: Cytotoxicity against human DU145 cells assessed as cell survival after 48 hrs by XTT assay; conditions: DU-145, 48 h
U-937 [2] = assay: Cytotoxicity against human U937 cells assessed as cell survival after 24 hrs by XTT assay; assay type: functional, cell-based
[3] = Cell cycle arrest in human U937 cells assessed as accumulation at subG1 phase at 2 ug/ml after 24 hrs by propidium iodide staining-based flow cytometric analysis (reference value: 15.1%); assay type: functional; conditions: U-937
How it was run: (§1)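 U937 cells in complete RPMI 1640 (10% FBS, 25 mM HEPES, 2 mM glutamine) seeded at 2 × 10^6 cells/ml in flasks, recovered 24 h, then treated with compounds in DMSO (2 µg/ml). Cisplatin (10 µM) served as positive control and DMSO as negative control. Cells were harvested at 24 or 48 h and stained with propidium iodide. Phase percentages were gated on singlet cells by flow cytometry. Three independent experiments.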

[4] = Cell cycle arrest in human U937 cells assessed as accumulation at G0/G1 phase at 2 ug/ml after 24 hrs by propidium iodide staining-based flow cytometric analysis (reference value: 41.7%); assay type: functional; conditions: U-937
How it was run: as §1

[5] = Cell cycle arrest in human U937 cells assessed as accumulation at S phase at 2 ug/ml after 24 hrs by propidium iodide staining-based flow cytometric analysis (reference value: 30.7%); assay type: functional; conditions: U-937
How it was run: as §1

[6] = Cell cycle arrest in human U937 cells assessed as accumulation at G2/M phase at 2 ug/ml after 24 hrs by propidium iodide staining-based flow cytometric analysis (reference value: 12.5%); assay type: functional; conditions: U-937
How it was run: as §1

[7] = Cell cycle arrest in human U937 cells assessed as accumulation at subG1 phase at 2 ug/ml after 48 hrs by propidium iodide staining-based flow cytometric analysis (reference value: 1.1%); assay type: functional; conditions: U-937
How it was run: as §1

[8] = Cell cycle arrest in human U937 cells assessed as accumulation at G0/G1 phase at 2 ug/ml after 48 hrs by propidium iodide staining-based flow cytometric analysis (reference value: 54.6%); assay type: functional; conditions: U-937
How it was run: as §1

[9] = Cell cycle arrest in human U937 cells assessed as accumulation at S phase at 2 ug/ml after 48 hrs by propidium iodide staining-based flow cytometric analysis (reference value: 25.7%); assay type: functional; conditions: U-937
How it was run: as §1

[10] = Cell cycle arrest in human U937 cells assessed as accumulation at G2/M phase at 2 ug/ml after 48 hrs by propidium iodide staining-based flow cytometric analysis (reference value: 16.6%); assay type: functional; conditions: U-937
How it was run: as §1

U-937 [11] = assay: Induction of apoptosis in human U937 cells assessed as necrotic cells at 2 ug/ml after 24 hrs by annexin V-FITC/propidium iodide staining-based flow cytometry (reference value: 24.7%); assay type: functional
U-937 [12] = assay: Induction of apoptosis in human U937 cells assessed as late apoptotic cells at 2 ug/ml after 24 hrs by annexin V-FITC/propidium iodide staining-based flow cytometry (reference value: 3%); assay type: functional
U-937 [13] = assay: Induction of apoptosis in human U937 cells assessed as early apoptotic cells at 2 ug/ml after 24 hrs by annexin V-FITC/propidium iodide staining-based flow cytometry (reference value: 6.3%); assay type: functional
U-937 [14] = assay: Induction of apoptosis in human U937 cells assessed as viable cells at 2 ug/ml after 24 hrs by annexin V-FITC/propidium iodide staining-based flow cytometry (reference value: 66%); assay type: functional; conditions: U-937, 24 h, read-out: Activity
U-937 [15] = assay: Induction of apoptosis in human U937 cells assessed as necrotic cells at 2 ug/ml after 48 hrs by annexin V-FITC/propidium iodide staining-based flow cytometry (reference value: 1.4%); assay type: functional
U-937 [16] = assay: Induction of apoptosis in human U937 cells assessed as late apoptotic cells at 2 ug/ml after 48 hrs by annexin V-FITC/propidium iodide staining-based flow cytometry (reference value: 11.7%); assay type: functional
U-937 [17] = assay: Induction of apoptosis in human U937 cells assessed as early apoptotic cells at 2 ug/ml after 48 hrs by annexin V-FITC/propidium iodide staining-based flow cytometry (reference value: 5.7%); assay type: functional
U-937 [18] = assay: Induction of apoptosis in human U937 cells assessed as viable cells at 2 ug/ml after 48 hrs by annexin V-FITC/propidium iodide staining-based flow cytometry (reference value: 81.3%); assay type: functional; conditions: U-937, 48 h, read-out: Activity

Compound | IC50 [1] [µM] | IC50 (MCF7) [µM] | IC50 (HeLa) [µM] | IC50 (DU-145) [µM] | further results
CC(=O)Oc1cc(OC(C)=O)c2c(OC(C)=O)c(C)cc(Cl)c2c1OC(C)=O | 53.5 | 57.5 | 27.9 | 81.6 | –
COc1cccc2c1C(=O)c1c(O)c3c(c(O)c1C2=O)C[C@@](O)(C(=O)CO)C[C@@H]3O[C@H]1C[C@H](N)[C@H](O)[C@H](C)O1 [DOXORUBICIN] | 0.01 | – | – | 0.01 | –
CC(=O)Oc1c(C)cc(Cl)c2c1C(=O)C=CC2=O | 28.6 | 18.7 | 21.8 | 12.5 | –
CCOc1cc(C)c(Cl)c2c1C(=O)C=CC2=O | 44.2 | 40 | 19 | 25.4 | –
CCOc1cc(C)cc2c1C(=O)C=CC2=O | 25.3 | 23.7 | 29.7 | 15 | –
COc1cc(C)c(Cl)c2c1C(=O)C=CC2=O | 24.6 | 20.6 | 19.1 | 26.6 | –
Cc1cc(Cl)c2c(c1O)C(=O)C=CC2=O | 9.4 | 10 | 10.1 | 9.3 | Activity (U-937 [2]): Not toxic; Activity [3]: 18.1%; Activity [4]: 65.6%; Activity [5]: 11.4%; Activity [6]: 4.5%; Activity [7]: 17.9%; Activity [8]: 62.2%; Activity [9]: 14.1%; Activity [10]: 5.3%; Activity (U-937 [11]): 49.6%; Activity (U-937 [12]): 28.3%; Activity (U-937 [13]): 17.1%; viability at 2 µg/mL (U-937 [14]): 5%; Activity (U-937 [15]): 60.1%; Activity (U-937 [16]): 36.1%; Activity (U-937 [17]): 1.9%; viability at 2 µg/mL (U-937 [18]): 1.9%
CC(=O)Oc1cc(C)c(Cl)c2c1C(=O)C=CC2=O | 28.8 | 37.9 | 26.2 | 25.5 | –
CC(=O)Oc1cc(OC(C)=O)c2c(OC(C)=O)cc(C)cc2c1OC(C)=O | 25 | 82 | 22.4 | 64.6 | –
COc1cc(C)cc2c1C(=O)C=CC2=O | 22.5 | 15.3 | 21.1 | 30.7 | –
